Compound activity: PubChem, several laboratories
Shown are actives, neighbours in structure and some others; about 2.5% of the full set was active somewhere.
Bfl-1 A1 inh: inhibitors of the anti-apoptotic protein A1, read as caspase activation. AID 2462. MEF A1-2A-BIM cells, Caspase-Glo 3/7 luminescence, 3 h; percent of clofoctol response, vehicle zero. hit rate 0.066% among 330,000. caspase activation, % (concentration not given with the values);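 active means over half of replicate activation scores above 10%, or exactly half above 10 with the replicate mean above 10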
MC4R antagonist: human MC4R antagonism in cAMP assay. MC4R-expressing cells, MTII-stimulated cAMP, LANCE TR-FRET. P32245. inhibition, % at 6.5 µM. hit rate 0.48% among 360,000;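 active means inhibition above its plate's cutoff, the mean of tested wells on that plate plus 3 SD, cut at about 29% in these data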;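 further: 0% = Melanotan II alone and 100% = Melanotan II plus saturating MCL0020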
Target sequence (P32245 whole entry, looked up): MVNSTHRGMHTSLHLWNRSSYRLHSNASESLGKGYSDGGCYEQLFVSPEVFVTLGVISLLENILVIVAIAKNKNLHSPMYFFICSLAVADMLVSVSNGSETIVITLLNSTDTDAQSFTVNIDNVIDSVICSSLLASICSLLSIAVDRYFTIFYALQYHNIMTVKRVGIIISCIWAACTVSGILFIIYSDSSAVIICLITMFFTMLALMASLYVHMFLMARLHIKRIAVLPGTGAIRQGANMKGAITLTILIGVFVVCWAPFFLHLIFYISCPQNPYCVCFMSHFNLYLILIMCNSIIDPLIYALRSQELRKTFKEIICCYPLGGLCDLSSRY
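System: U2OS-MC4R stable cell line; Technique: Eu-cAMP/anti-cAMP TR-FRET, emission 671 nm; Repeats: single well per compound; Also added: Melanotan II; Dosing: one concentration, 6.5 µM nominal; Schedule: 30-min compound, 1-h challenge, 1-h detection, room temperature.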
NTR1 agonist: activates human neurotensin receptor 1 | hit rate 0.17% among 330,000 | NTR1-U2OS beta-arrestin-GFP spot imaging, agonist mode | AID 493036 | activation, % at 20 µM | P30989;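 active means activation at or above 40% of the spot to cytoplasm intensity ratio, with at least 20 cells analyzed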;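 further: 0% = DMSO without peptide and 100% = 100 nM NTR1 peptide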
Granule exo inh: blocks lytic granule exocytosis; TALL-104 LAMP-1 surface exposure, flow cytometry; cells stimulated with thapsigargin and PMA; inhibition, % at 10 µM; hit rate 0.66% among 360,000;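 active means inhibition above about 55%, limit read from the data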
sPLA2-III inh: Blocks human group III sPLA2 activity; hit rate 0.56% among 370,000; Q9NZ20; QFRET BODIPY PC-A2 liposome hydrolysis, fluorescence; inhibition, % at 12.2 µM;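 active means inhibition above mean plus 3 SD of compounds lying within the high and low control bounds, cut at about 19% in these data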;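 further: 0% = median of test compound wells and 100% = no enzyme DMSO wells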
MC4R ag barr: agonists of human melanocortin 4 receptor (MC4R) beta-arrestin; activation, % at 8.9 µM; hit rate 0.98% among 360,000; U2OS MC4R beta-arrestin complementation, luminescence; percent of melanotan II response, DMSO zero; P32245;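 active means activation above a per-plate cutoff, the mean activation of sample wells on that plate plus 3 SD, cut at about 8% in these data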
cAMP nonselect: U2OS forskolin cAMP inhibition counter-screen; shares compounds with MC4R antagonist; parental U2OS, LANCE TR-FRET; inhibition, % at 6.5 µM; hit rate 26% among 1,600;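 active means mean inhibition over triplicates above the low-control well mean plus 3 SD, set per campaign, cut at about 13% in these data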;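 further: signal is single emission at 671 nm which falls as cellular cAMP rises; 0% = forskolin-stimulated wells and 100% = buffer without forskolin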
MC4R cAMP antag: human MC4R cAMP antagonism confirmation; hit rate 27% among 1,600; shares compounds with MC4R antagonist; MC4R-expressing cells, MTII-stimulated cAMP, TR-FRET; AID 602195; inhibition, % at 6.5 µM; in the data active means inhibition above about 29%;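 further: 0% = agonist stimulated wells alone and 100% = agonist stimulated wells plus saturating reference antagonist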
Active calls of the source: *.

How did COc1cc2c(c(OC)c1OC)-c1ccc(SC)c(=O)cc1C(N)CC2 (stereo not drawn) do in these assays?
MC4R antagonist: -32.9; Granule exo inh: -11.6; sPLA2-III inh: 11.7; MC4R ag barr: -1.1

Results for O=C1NC(=O)N(c2ccccc2)C(=O)/C1=C/c1ccc(Sc2ccccc2)o1 ?
Bfl-1 A1 inh: -1.4; MC4R antagonist: 29.3*; Granule exo inh: -1.7; MC4R ag barr: -2.4; cAMP nonselect: 17.6*; MC4R cAMP antag: 5.7

How did CC12CC[C@H]3[C@@H](CCC4(O)C[C@H](O)CCC34/C=N/NC(=O)c3ccccc3O)C1(O)CCC2C1=CC(=O)OC1 (stereo partly drawn) do in these assays?
Bfl-1 A1 inh: -0.8; MC4R antagonist: 29.2*; NTR1 agonist: -0.5; Granule exo inh: 4.1; sPLA2-III inh: -0.7; MC4R ag barr: 6.1; cAMP nonselect: -4.9; MC4R cAMP antag: -3.9

Results for CC(=NCCc1ccccc1)c1c(O)n(C)c(=O)n(C)c1=O ?
Bfl-1 A1 inh: 0.7; MC4R antagonist: 3.0; NTR1 agonist: 1.3; Granule exo inh: -4.7; sPLA2-III inh: 1.0; MC4R ag barr: 3.4

How did O=C(O)C1C2CCC(O2)C1C(=O)Nc1cccc(Br)c1 (stereo not drawn) do in these assays?
Bfl-1 A1 inh: 0.2; MC4R antagonist: -3.4; NTR1 agonist: -0.1; Granule exo inh: -2.5; sPLA2-III inh: 9.7; MC4R ag barr: 0.1

How did CCOC(=O)[C@]12Cc3ccccc3[C@H]1N(C)C(=O)c1cc(OC)ccc12 do in these assays?
Granule exo inh: -6.8; sPLA2-III inh: 4.0

What do the screens show for `O=C(NN=Cc1ccc(N(CCCl)CCCl)cc1)C(=O)c1c[nH]c2ccccc12`?
MC4R antagonist: 30.8*; Granule exo inh: 1.7; sPLA2-III inh: -12.9; MC4R ag barr: 0.9; cAMP nonselect: 2.4; MC4R cAMP antag: 26.5

How did CC(C)c1ccc(-n2c(O)c(C=NCCN3CCNCC3)c(=O)[nH]c2=S)cc1 do in these assays?
Bfl-1 A1 inh: inconclusive; MC4R antagonist: 11.3; NTR1 agonist: 0.6; Granule exo inh: 0.8; sPLA2-III inh: 7.8; MC4R ag barr: 1.2

Results for COc1ccccc1N1C(=O)NC(=O)/C(=C\c2cnn(-c3ccccc3)c2)C1=O ?
Bfl-1 A1 inh: 2.9; MC4R antagonist: 30.1*; NTR1 agonist: 20.3; Granule exo inh: -3.2; sPLA2-III inh: -0.1; MC4R ag barr: 2.3; cAMP nonselect: 11.0; MC4R cAMP antag: 8.6

What do the screens show for `C=C1C(C)C2C(Cc3ccccc3)NC(=O)C23OC(=O)/C=C/C(O)CCCC(C)C/C=C/C3C1O` (stereo not drawn)?
MC4R antagonist: 35.6*; Granule exo inh: 9.1; sPLA2-III inh: -3.7; MC4R ag barr: 0.3; cAMP nonselect: 1.3; MC4R cAMP antag: -1.8

How did CCOP(=O)(CCP(=O)(OCC)OCC)OCC.C[CH2][Sn]([Cl])([Cl])[CH2]C do in these assays?
MC4R antagonist: 69.9*; Granule exo inh: -9.1; sPLA2-III inh: 12.4; MC4R ag barr: -1.6; cAMP nonselect: 10.8; MC4R cAMP antag: 28.9*

What do the screens show for `CN1CCN(c2ccc([N+](=O)[O-])c3cccnc23)CC1`?
Bfl-1 A1 inh: -0.6; MC4R antagonist: 1.3; NTR1 agonist: 0.4; Granule exo inh: -10.6; sPLA2-III inh: -2.7; MC4R ag barr: -1.0

How did Nc1ncnc2c1ccn2[C@@H]1O[C@H](CO)[C@@H](O)[C@H]1O do in these assays?
Bfl-1 A1 inh: -1.0; MC4R antagonist: 44.7*; NTR1 agonist: -0.8; Granule exo inh: -3.1; sPLA2-III inh: 2.5; MC4R ag barr: 0.1; cAMP nonselect: 93.6*; MC4R cAMP antag: 78.5*

What do the screens show for `NC(=S)c1cn(C2OC(CO)C(O)C2O)c2ncnc(N)c12` (stereo not drawn)?
Bfl-1 A1 inh: 3.7; MC4R antagonist: 31.1*; Granule exo inh: -3.1; sPLA2-III inh: 1.2; MC4R ag barr: -2.2; cAMP nonselect: 0.5; MC4R cAMP antag: 28.0
